According to the array DNA melting data of Ke et al. (doi:10.1101/2024.01.08.574731):

Legend:
[1] = folding enthalpy; higher = less favourable; fluorescence melt of hairpins on a sequencing array, two-state fit; conditions: sodium 0.088 M
Method in brief: (§1)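 Folding enthalpy and melting temperature come from bootstrapped two-state fits to Cy3 fluorescence of library hairpins carrying annealed Cy3 and quencher oligos on a sequenced MiSeq flow cell. Imaging was done in 50 mM Na-HEPES pH 8.0, 25 mM NaCl, stepping by 2.5 °C up to 60 °C, and signals were normalised to pre-quench Cy3 and to control constructs. Results of four replicates were combined by inverse variance, and fitted temperatures were raised by 9.35 °C to match UV melts.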

[2] = melting temperature; fluorescence melt of hairpins on a sequencing array, two-state fit, raised by 9.35 °C to match UV melts; conditions: sodium 0.088 M
Method in brief: as §1

Sequence | folding enthalpy [1] | Tm [2]
GTGGGCGGAAACACCCAC (((((.(....).))))) | -181 kJ/mol | 53.1 °C
GTGGGCGGAAACGTCCAC ((((.((....)).)))) | -174 kJ/mol | 64.7 °C
GTGGGCGGAAACGTCCGC (.((.((....)).)).) | -106 kJ/mol | 54.3 °C
GTGGGGACGAAAGTCCAC (((..(((....)))))) | -64.3 kJ/mol | 61.8 °C
GTGGGGGAAACCCCAC ((((((....)))))) | -134 kJ/mol | 68 °C
GTGGGGGGAAACCCCTAC ((.((((....)))).)) | -74.3 kJ/mol | 52.2 °C
GTGGGGGGAAACTCCCAC (((((.(....).))))) | -148 kJ/mol | 56.2 °C
GTGGGTCGAAAGACACAC (((.(((....))).))) | -196 kJ/mol | 63.5 °C
GTGGGTCGAAAGACGCAC (((.(((....))).))) | -143 kJ/mol | 63.3 °C
GTGGGTGAAAACCCAC ((((((....)))))) | -117 kJ/mol | 67.3 °C
GTGGGTGGAAACATCCGC (.((.((....)).)).) | -110 kJ/mol | 44.2 °C
GTGGTACCGAAAGGTCAC (((..(((....)))))) | -77.1 kJ/mol | 38.4 °C
GTGGTCCGAAAGGAGCAC (((.(((....))).))) | -145 kJ/mol | 67.6 °C
GTGGTCGAAAGACACCAC ((((((....)))..))) | -65.4 kJ/mol | 42.4 °C
GTGGTCGAAAGACCCAC ((((((....))).))) | -55.1 kJ/mol | 51.1 °C
GTGGTCGAAAGACCTCAC ((((((....)))..))) | -44.6 kJ/mol | 38 °C
GTGGTGCCGAAAGGCCAC (((..(((....)))))) | -53.7 kJ/mol | 48 °C
GTGGTGGAAACACCAC ((((((....)))))) | -145 kJ/mol | 66.6 °C
GTGGTGGGAAACCATCAC (((.(((....))).))) | -180 kJ/mol | 51.2 °C
GTGGTGGGAAACCGCCAC ((((.((....)).)))) | -168 kJ/mol | 61.9 °C
GTGGTTACGAAAGTACAC (((..(((....)))))) | -86.6 kJ/mol | 35.5 °C
GTGGTTGGAAACAACTAC ((.((((....)))).)) | -104 kJ/mol | 47.8 °C
GTGGTTGGAAACGACTAC ((.((.(....).)).)) | -107 kJ/mol | 41.8 °C

Sequence | folding enthalpy [1] | Tm [2]
GTGGTTGGAAACGATCAC (((.(.(....).).))) | -75.1 kJ/mol | 34.1 °C
GTGGTTTCGAAAGAACAC (((..(((....)))))) | -65.4 kJ/mol | 31.3 °C
GTGTAAGAAATTACAC ((((((....)))))) | -122 kJ/mol | 46.1 °C
GTGTAAGGAAACTCACAC ((((.((....)).)))) | -70.6 kJ/mol | 32.8 °C
GTGTAAGGAAACTTGCAC (((.(((....))).))) | -130 kJ/mol | 45.1 °C
GTGTACGAAAGTATACAC ((((((....)))..))) | -92 kJ/mol | 44.9 °C
GTGTACGAAAGTATTCAC ((((((....)))..))) | -49.2 kJ/mol | 28.7 °C
GTGTAGGGAAACTTGCAC (((.(.(....).).))) | -74.1 kJ/mol | 29.4 °C
GTGTATGAAAATACAC ((((((....)))))) | -151 kJ/mol | 52.5 °C
GTGTATGGAAACATATAC ((.((((....)))).)) | -155 kJ/mol | 37.8 °C
GTGTATGGAAACGTACAC (((((.(....).))))) | -142 kJ/mol | 47.2 °C
GTGTCACCGAAAGGTCAC (((..(((....)))))) | -85.7 kJ/mol | 38.2 °C
GTGTCACGAAAGTGTCAC (((.(((....))).))) | -169 kJ/mol | 53.5 °C
GTGTCAGGAAACCGACAC (((((.(....).))))) | -178 kJ/mol | 49.2 °C
GTGTCCCGAAAGGGCAC (((.(((....)))))) | -109 kJ/mol | 65.2 °C
GTGTCCCGAAAGGGTCAC (((.(((....))).))) | -129 kJ/mol | 57.9 °C
GTGTCCGAAAGGAACAC ((((((....))).))) | -126 kJ/mol | 52.8 °C
GTGTCCGAAAGGAAGCAC ((((((....)))..))) | -80.3 kJ/mol | 38.6 °C
GTGTCCGAAAGGACGCAC ((((((....)))..))) | -43.5 kJ/mol | 57.8 °C
GTGTCCGAAAGGAGCAC ((((((....))).))) | -99.9 kJ/mol | 49 °C
GTGTCCGCGAAAGCGCAC (((..(((....)))))) | -59 kJ/mol | 40.5 °C
GTGTCCGGAAACGGATGC (..((((....))))..) | -107 kJ/mol | 48 °C
GTGTCGCGAAAGCGCAC (((.(((....)))))) | -78.5 kJ/mol | 56.6 °C

Sequence | folding enthalpy [1] | Tm [2]
GTGTCGTCGAAAGACCAC (((..(((....)))))) | -80.5 kJ/mol | 38.4 °C
GTGTCTCGAAAGAGCCAC (((.(((....))).))) | -121 kJ/mol | 49.7 °C
GTGTCTCGAAAGAGGCAC (((.(((....))).))) | -161 kJ/mol | 61.3 °C
GTGTCTGAAAAGACAC ((((((....)))))) | -141 kJ/mol | 61 °C
GTGTCTGGAAACAAACAC ((((.((....)).)))) | -90.3 kJ/mol | 33.2 °C
GTGTCTGGAAACGGATAC ((.((.(....).)).)) | -72 kJ/mol | 36.6 °C
GTGTCTTCGAAAGAACAC (((..(((....)))))) | -71.8 kJ/mol | 32.9 °C
GTGTGACGAAAGTCCCAC (((.(((....))).))) | -105 kJ/mol | 50.5 °C
GTGTGCGAAAGCAACAC ((((((....))).))) | -126 kJ/mol | 61.3 °C
GTGTGCGAAAGCAATCAC ((((((....)))..))) | -67.3 kJ/mol | 39.9 °C
GTGTGCGAAAGCAGGCAC ((((((....)))..))) | -66.2 kJ/mol | 44.8 °C
GTGTGCGAAAGCAGTCAC ((((((....)))..))) | -69 kJ/mol | 38.5 °C
GTGTGCGAAAGCATACAC ((((((....)))..))) | -76.3 kJ/mol | 53.1 °C
GTGTGCGGAAACGCACGC (.(((((....))))).) | -68.4 kJ/mol | 66 °C
GTGTGTCGAAAGACGCAC (((.(((....))).))) | -158 kJ/mol | 61.4 °C
GTGTGTGAAAACACAC ((((((....)))))) | -154 kJ/mol | 64.3 °C
GTGTGTGGAAACACACAC (((((((....))))))) | -135 kJ/mol | 68.8 °C
GTGTGTGGAAACACGTAC ((..(((....)))..)) | -49.4 kJ/mol | 38.7 °C
GTGTGTGGAAACATACAC ((((.((....)).)))) | -166 kJ/mol | 48.6 °C
GTGTGTGGAAACATACGC (.((.((....)).)).) | -123 kJ/mol | 47 °C
GTGTTAGGAAACTAACGC (.(((((....))))).) | -91.4 kJ/mol | 47.4 °C
GTGTTAGGAAACTAATAC ((.((((....)))).)) | -99.8 kJ/mol | 37.2 °C
GTGTTATCGAAAGATCAC (((..(((....)))))) | -115 kJ/mol | 33.8 °C

Sequence | folding enthalpy [1] | Tm [2]
GTGTTCACGAAAGTGCAC (((..(((....)))))) | -86.5 kJ/mol | 42.3 °C
GTGTTCCCGAAAGGGCAC (((..(((....)))))) | -93.9 kJ/mol | 46.1 °C
GTGTTCCGAAAGGACCAC (((.(((....))).))) | -160 kJ/mol | 49.7 °C
GTGTTCGAAAGAACCAC ((((((....))).))) | -55.5 kJ/mol | 43.5 °C
GTGTTCGAAAGAACTCAC ((((((....)))..))) | -57.1 kJ/mol | 38.1 °C
GTGTTCGGAAACGAATGC (..((((....))))..) | -104 kJ/mol | 42.1 °C
GTGTTCGGAAACGGACAC ((((.((....)).)))) | -187 kJ/mol | 55 °C
GTGTTGAAAAACAC (((((....))))) | -110 kJ/mol | 49.9 °C
GTGTTGCCGAAAGGCCAC (((..(((....)))))) | -43 kJ/mol | 57.8 °C
GTGTTGCGAAAGCATCAC (((.(((....))).))) | -128 kJ/mol | 54 °C
GTGTTGGCGAAAGCCCAC (((..(((....)))))) | -65.1 kJ/mol | 47 °C
GTGTTGGGAAACCAACAC (((((((....))))))) | -180 kJ/mol | 63.5 °C
GTGTTGGGAAACTAACAC (((((.(....).))))) | -152 kJ/mol | 46.7 °C
GTGTTTCGAAAGAATCAC (((.(((....))).))) | -165 kJ/mol | 45 °C
GTGTTTGGAAACAAATGC (..((((....))))..) | -91 kJ/mol | 34.8 °C
GTGTTTGGAAACAGACAC ((((.((....)).)))) | -151 kJ/mol | 44.1 °C
GTTAAACCGAAAGGTAAC (((..(((....)))))) | -63.6 kJ/mol | 29.9 °C
GTTAAAGAAATTTAAC ((((((....)))))) | -60 kJ/mol | 29.6 °C
GTTAAAGGAAACTTTGAC ((.((((....)))).)) | -69.9 kJ/mol | 33.2 °C
GTTAACACGAAAGTGAAC (((..(((....)))))) | -40.3 kJ/mol | 25.3 °C
GTTAACCGAAAGGTCAAC (((.(((....))).))) | -85.9 kJ/mol | 37.7 °C
GTTAACGAAAGTTAAAAC ((((((....)))..))) | -40.2 kJ/mol | 30.2 °C
